Source: ChEMBL document CHEMBL5661979, “Pharmacological inhibition of BMK1 suppresses tumor growth through promyelocytic leukemia protein” (Cancer Cell, 2010)
pIC50: −log10 of the molar value.

What was measured:
[1] = biological target: Calcium/calmodulin-dependent protein kinase type II subunit gamma (Homo sapiens, UniProt Q13555); test: Inhibition of CAMK2g in human HeLa cells lysate pre incubated for 15 mins followed by ADP acyl phosphate probe addition and measured after 10 mins by LC-MS/MS analysis; assay type: subcellular
Calcium/calmodulin-dependent protein kinase type II subunit gamma, sequence (Q13555 whole entry, the tested form may be a part): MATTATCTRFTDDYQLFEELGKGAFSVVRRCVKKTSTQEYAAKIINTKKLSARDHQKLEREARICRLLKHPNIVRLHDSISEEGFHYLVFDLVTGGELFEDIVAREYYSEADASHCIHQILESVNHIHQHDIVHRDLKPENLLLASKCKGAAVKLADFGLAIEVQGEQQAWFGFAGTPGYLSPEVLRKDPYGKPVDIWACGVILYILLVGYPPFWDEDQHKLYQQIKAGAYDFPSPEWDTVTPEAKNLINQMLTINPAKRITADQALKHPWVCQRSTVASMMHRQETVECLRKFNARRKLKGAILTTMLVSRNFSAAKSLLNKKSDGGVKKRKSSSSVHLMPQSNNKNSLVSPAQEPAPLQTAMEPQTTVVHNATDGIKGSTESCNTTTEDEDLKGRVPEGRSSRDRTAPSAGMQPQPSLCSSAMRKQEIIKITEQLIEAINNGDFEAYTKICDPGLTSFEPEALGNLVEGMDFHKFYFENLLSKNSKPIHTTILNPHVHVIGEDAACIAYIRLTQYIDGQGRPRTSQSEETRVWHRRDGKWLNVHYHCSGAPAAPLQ
Summary of the method: (§1)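 KiNativ-type profiling in HeLa lysate (5 mg/mL total protein). Lysate preincubated 15 min with inhibitor at 50, 10, 2, 0.8 or 0 μM, then ATP or ADP acylphosphate probe added (5 μM final) for 10 min. Reaction stopped with urea and analysed by targeted MS, using up to four fragment ions per kinase peptide-probe conjugate. % inhibition calculated against untreated lysate. Duplicate reactions.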

[2] = Inhibition of MSK1/2 domain 1 in human HeLa cells lysate at 2 uM pre incubated for 15 mins followed by ATP acyl phosphate probe addition and measured after 10 mins by LC-MS/MS analysis relative to control; details: 25 min, condition cancer
[3] = biological target: T1, Serine/threonine-protein kinase Nek9 (Homo sapiens) (UniProt Q8TD19); test: Inhibition of NEK9 in human HeLa cells lysate at 10 uM pre incubated for 15 mins followed by ATP acyl phosphate probe addition and measured after 10 mins by LC-MS/MS analysis relative to control; assay type: subcellular; details: time 25.0 min
T1 sequence (whole entry): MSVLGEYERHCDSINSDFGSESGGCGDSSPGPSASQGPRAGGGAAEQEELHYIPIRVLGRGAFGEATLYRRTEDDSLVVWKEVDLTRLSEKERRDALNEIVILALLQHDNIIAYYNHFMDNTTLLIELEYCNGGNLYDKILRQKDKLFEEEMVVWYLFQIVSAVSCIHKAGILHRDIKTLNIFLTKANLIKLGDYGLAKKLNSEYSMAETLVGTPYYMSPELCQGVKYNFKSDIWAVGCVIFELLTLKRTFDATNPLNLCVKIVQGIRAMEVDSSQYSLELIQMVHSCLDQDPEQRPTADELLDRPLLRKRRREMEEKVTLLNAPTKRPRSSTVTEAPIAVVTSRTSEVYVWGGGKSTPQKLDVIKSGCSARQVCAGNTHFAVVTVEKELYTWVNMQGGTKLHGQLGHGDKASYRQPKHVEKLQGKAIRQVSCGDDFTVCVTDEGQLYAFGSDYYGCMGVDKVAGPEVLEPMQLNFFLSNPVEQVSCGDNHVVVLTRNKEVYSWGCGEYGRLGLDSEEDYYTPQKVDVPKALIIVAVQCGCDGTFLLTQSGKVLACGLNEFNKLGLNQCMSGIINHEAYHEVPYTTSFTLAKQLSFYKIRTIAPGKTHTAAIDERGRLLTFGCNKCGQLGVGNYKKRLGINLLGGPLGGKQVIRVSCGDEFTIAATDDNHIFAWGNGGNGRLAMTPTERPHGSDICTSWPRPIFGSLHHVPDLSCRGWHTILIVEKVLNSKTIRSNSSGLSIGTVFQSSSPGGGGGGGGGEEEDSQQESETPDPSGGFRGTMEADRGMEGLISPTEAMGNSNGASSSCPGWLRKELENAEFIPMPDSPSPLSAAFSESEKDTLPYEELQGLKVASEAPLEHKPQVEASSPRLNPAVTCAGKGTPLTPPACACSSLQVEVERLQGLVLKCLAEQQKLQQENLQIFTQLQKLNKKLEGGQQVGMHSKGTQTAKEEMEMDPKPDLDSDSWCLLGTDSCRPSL

[4] = biological target: Calcium/calmodulin-dependent protein kinase type 1D (Homo sapiens, UniProt Q8IU85); test: Inhibition of CAMK1d in human HeLa cells lysate at 50 uM pre incubated for 15 mins followed by ADP acyl phosphate probe addition and measured after 10 mins by LC-MS/MS analysis relative to control; assay type: subcellular; details: time 25.0 min; summary of the method: as §1
Calcium/calmodulin-dependent protein kinase type 1D, sequence (Q8IU85 whole entry, looked up): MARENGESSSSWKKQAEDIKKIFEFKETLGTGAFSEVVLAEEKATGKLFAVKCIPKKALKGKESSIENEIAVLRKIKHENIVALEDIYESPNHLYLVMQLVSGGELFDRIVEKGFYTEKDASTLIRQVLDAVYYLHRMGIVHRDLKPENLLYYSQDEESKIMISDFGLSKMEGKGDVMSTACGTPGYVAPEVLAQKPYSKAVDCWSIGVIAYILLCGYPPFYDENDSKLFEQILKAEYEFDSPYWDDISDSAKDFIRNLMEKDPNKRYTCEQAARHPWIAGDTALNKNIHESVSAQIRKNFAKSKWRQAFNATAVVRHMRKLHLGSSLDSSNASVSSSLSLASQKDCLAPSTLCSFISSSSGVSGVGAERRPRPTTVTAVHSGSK

[5] = biological target: STE20-related kinase adapter protein beta (Homo sapiens, UniProt Q9C0K7); test: Inhibition of ALS2CR2 in human HeLa cells lysate pre incubated for 15 mins followed by ADP acyl phosphate probe addition and measured after 10 mins by LC-MS/MS analysis; assay type: subcellular
STE20-related kinase adapter protein beta, sequence (Q9C0K7 whole entry, the tested form may be a part): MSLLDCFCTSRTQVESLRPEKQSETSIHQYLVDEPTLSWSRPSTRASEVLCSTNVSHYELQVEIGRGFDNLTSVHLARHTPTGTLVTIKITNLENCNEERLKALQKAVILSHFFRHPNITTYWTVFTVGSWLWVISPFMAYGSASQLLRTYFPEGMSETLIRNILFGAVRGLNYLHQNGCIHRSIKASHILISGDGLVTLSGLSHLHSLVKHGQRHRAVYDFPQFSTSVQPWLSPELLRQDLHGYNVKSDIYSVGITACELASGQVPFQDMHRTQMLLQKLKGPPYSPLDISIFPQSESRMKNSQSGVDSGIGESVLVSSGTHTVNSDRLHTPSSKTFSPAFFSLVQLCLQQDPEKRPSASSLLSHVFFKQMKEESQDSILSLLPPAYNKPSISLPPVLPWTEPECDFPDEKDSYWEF
Summary of the method: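 HeLa cell lysates (5 mg/mL total protein) were preincubated with inhibitor at 0, 0.8, 2, 10 or 50 μM for 15 min. ATP or ADP acylphosphate probe was then added (5 μM final) for 10 min, and reactions were stopped with urea. Up to four fragment ions per kinase probe-peptide were quantified by targeted MS. % inhibition was taken relative to untreated lysate. Run in duplicate.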

[6] = biological target: EKC/KEOPS complex subunit TP53RK (Homo sapiens, UniProt Q96S44); test: Inhibition of PRPK in human HeLa cells lysate pre incubated for 15 mins followed by ADP acyl phosphate probe addition and measured after 10 mins by LC-MS/MS analysis; assay type: subcellular
EKC/KEOPS complex subunit TP53RK, sequence (Q96S44 whole entry, one chain of several): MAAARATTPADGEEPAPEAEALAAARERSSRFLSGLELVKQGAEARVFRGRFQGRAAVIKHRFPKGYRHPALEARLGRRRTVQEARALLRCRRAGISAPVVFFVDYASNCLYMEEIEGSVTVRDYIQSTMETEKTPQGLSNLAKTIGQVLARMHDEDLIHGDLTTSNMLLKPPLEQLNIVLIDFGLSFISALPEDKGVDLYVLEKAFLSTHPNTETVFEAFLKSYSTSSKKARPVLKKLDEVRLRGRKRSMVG

[7] = biological target: Serine/threonine-protein kinase Nek9 (Homo sapiens, UniProt Q8TD19); test: Inhibition of NEK9 in human HeLa cells lysate pre incubated for 15 mins followed by ATP acyl phosphate probe addition and measured after 10 mins by LC-MS/MS analysis; assay type: subcellular
[8] = biological target: T2, Aurora kinase A (Homo sapiens) (UniProt O14965); test: Inhibition of AurA in human HeLa cells lysate at 2 uM pre incubated for 15 mins followed by ATP acyl phosphate probe addition and measured after 10 mins by LC-MS/MS analysis relative to control; assay type: subcellular; details: time 25.0 min; summary of the method: as §1
T2 sequence (whole entry): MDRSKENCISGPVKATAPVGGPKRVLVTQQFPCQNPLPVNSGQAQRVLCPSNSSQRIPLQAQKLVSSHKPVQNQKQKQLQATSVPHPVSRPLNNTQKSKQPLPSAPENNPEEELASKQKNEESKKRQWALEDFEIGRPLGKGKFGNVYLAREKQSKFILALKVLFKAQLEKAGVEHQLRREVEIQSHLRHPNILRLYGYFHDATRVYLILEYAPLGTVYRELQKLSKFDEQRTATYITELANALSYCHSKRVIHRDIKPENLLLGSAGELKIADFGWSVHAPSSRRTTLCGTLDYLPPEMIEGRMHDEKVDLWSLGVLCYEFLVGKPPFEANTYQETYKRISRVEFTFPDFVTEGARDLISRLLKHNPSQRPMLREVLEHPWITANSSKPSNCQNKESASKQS

[9] = biological target: Serine/threonine-protein kinase 3/4 (Homo sapiens) (UniProt Q13043+Q13188); test: Inhibition of MST1/2 in human HeLa cells lysate at 2 uM pre incubated for 15 mins followed by ADP acyl phosphate probe addition and measured after 10 mins by LC-MS/MS analysis relative to control; assay type: subcellular; details: time 25.0 min
Serine/threonine-protein kinase 3/4 (Homo sapiens), sequence (Q13043 whole entry, looked up): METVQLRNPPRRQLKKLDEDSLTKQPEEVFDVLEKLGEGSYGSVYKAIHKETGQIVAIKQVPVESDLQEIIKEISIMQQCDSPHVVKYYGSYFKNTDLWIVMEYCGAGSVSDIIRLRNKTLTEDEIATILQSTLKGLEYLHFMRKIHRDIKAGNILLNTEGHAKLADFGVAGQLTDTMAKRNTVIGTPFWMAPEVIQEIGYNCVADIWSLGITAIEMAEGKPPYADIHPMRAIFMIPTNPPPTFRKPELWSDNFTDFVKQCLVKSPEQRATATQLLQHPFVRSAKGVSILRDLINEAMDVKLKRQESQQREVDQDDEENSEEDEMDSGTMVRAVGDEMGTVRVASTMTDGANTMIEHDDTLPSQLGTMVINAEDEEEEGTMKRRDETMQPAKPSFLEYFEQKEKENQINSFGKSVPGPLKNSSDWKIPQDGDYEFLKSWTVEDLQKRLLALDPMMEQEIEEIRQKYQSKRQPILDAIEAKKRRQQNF
Serine/threonine-protein kinase 3/4 (Homo sapiens), sequence (Q13188 whole entry, looked up): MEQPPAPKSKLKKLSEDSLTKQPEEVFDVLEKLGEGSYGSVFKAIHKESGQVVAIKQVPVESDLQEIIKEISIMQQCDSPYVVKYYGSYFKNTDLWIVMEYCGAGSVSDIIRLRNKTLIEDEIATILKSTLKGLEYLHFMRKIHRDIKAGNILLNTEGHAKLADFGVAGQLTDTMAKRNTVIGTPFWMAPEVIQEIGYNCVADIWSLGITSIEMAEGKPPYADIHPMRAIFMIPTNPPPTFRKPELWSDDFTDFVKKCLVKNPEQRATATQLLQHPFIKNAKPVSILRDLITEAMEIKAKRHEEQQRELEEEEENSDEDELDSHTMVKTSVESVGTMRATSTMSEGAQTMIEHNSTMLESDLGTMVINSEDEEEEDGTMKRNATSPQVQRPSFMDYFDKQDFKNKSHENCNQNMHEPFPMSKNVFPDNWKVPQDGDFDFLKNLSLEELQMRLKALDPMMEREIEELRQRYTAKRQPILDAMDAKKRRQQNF

[10] = biological target: Cyclin-dependent kinase 13 (Homo sapiens, UniProt Q14004); test: Inhibition of CHED in human HeLa cells lysate at 2 uM pre incubated for 15 mins followed by ADP acyl phosphate probe addition and measured after 10 mins by LC-MS/MS analysis relative to control; assay type: subcellular; details: time 25.0 min
Cyclin-dependent kinase 13, sequence (Q14004 whole entry, looked up, the tested form may be a part): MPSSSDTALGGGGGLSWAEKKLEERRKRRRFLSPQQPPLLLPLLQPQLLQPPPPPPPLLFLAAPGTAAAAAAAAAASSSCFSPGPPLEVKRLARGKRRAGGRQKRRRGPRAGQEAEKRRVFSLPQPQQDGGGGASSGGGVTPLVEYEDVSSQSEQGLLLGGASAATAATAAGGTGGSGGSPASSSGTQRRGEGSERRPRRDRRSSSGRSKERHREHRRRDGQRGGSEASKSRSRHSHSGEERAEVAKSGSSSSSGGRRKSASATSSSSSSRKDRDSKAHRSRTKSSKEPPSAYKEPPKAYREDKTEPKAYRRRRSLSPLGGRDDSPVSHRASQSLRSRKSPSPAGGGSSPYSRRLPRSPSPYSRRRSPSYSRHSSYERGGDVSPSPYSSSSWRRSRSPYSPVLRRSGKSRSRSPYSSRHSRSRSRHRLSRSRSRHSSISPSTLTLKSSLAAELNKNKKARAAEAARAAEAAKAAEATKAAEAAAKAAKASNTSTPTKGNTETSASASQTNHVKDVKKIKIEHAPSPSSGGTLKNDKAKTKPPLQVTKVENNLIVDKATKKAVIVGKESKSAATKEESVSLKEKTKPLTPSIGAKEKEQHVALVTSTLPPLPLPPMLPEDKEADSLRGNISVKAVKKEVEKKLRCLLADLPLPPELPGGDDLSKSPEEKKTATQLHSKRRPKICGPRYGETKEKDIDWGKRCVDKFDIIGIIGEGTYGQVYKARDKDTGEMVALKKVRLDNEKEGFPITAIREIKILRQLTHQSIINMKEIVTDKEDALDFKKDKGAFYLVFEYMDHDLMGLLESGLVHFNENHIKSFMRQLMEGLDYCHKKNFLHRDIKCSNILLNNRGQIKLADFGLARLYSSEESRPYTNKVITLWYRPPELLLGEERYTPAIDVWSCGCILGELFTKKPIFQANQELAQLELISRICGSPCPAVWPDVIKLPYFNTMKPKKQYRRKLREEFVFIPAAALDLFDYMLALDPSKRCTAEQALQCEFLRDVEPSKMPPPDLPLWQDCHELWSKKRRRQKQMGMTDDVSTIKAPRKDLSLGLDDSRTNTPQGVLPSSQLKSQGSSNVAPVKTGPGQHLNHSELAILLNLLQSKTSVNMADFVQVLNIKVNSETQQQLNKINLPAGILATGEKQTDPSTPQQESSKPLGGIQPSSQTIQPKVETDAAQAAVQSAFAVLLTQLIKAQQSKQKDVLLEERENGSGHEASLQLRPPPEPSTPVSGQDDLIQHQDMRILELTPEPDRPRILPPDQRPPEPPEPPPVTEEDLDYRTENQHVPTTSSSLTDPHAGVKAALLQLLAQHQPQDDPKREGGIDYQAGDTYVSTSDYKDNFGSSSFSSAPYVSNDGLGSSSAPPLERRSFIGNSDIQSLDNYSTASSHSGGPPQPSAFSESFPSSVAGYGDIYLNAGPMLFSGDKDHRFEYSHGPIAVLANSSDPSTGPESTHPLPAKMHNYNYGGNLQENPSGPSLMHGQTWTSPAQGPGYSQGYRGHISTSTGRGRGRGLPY
Summary of the method: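 KiNativ profiling in HeLa lysate (5 mg/mL total protein). Lysate incubated 15 min with inhibitor at 50, 10, 2, 0.8 or 0 μM. ATP or ADP acylphosphate probe then added (5 μM final) and reacted 10 min. Reaction stopped with urea and analysed by targeted MS, using up to four fragment ions per kinase peptide-probe conjugate. % inhibition taken against untreated lysate. Run in duplicate.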

[11] = Inhibition of HGK/MINK/TNIK in human HeLa cells lysate at 50 uM pre incubated for 15 mins followed by ATP acyl phosphate probe addition and measured after 10 mins by LC-MS/MS analysis relative to control; details: 25 min, condition cancer

For CCOc1cc(N2CCC(O)CC2)ccc1Nc1ncc2c(n1)N(C)c1ccccc1C(=O)N2C, the pIC50 [1] was less than 4.30, the inhibition at 2 µM [2] was -4.6% and the inhibition [3] was -7.3%. The inhibition [4] was -1.9%, the pIC50 [5] was less than 4.30 and the pIC50 [6] was less than 4.30. For the same compound, the pIC50 [7] was less than 4.30, the inhibition [8] was 7.2% and the inhibition [9] was -1.2%. It also gave an inhibition [10] of 28.1% and an inhibition at 50 µM [11] of -2.6%.
